Measured values reported in paper PMC2731475 (Journal of the American Chemical Society, 2009).
Read-outs that look alike come from different tables or passages of the source.

Tests used:
[1] = tested on: 5′CUG/3′GUC; conditions: studies on 5′UTR of thymidylate synthetase mRNA; cited from earlier work
[2] = tested on: mice; conditions: cited from earlier work
[3] = biological target: DNA1; assay: Fluorescence binding assay, DNA1; conditions: for Kd: DNA1, DNA hairpin with 5′AATT/3′TTAA
How it was run: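 The DNA hairpin was titrated into 1 μM test compound in 8 mM sodium phosphate pH 7.0, 185 mM NaCl, 1 mM EDTA. After 5 min incubation, fluorescence was read at ex 360/40 and em 460/40. Fraction bound/[nucleic acid] was plotted against fraction bound to obtain binding constants.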

[4] = tested on: r(CUG)109; assay: Fluorescence binding assay, r
How it was run: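 r(CUG)109, transcribed from BamHI-linearised plasmid and gel-purified, was annealed at 60 °C for 1 min in pH 7.0 phosphate/185 mM NaCl/EDTA buffer. It was titrated into test compound (1 μM; 5 μM for one monomeric ligand) and fluorescence read after 5 min. Data were fitted to a lattice-binding equation with N repeat units. Selectivity = Kd(herring sperm DNA)/Kd(r(CUG)109).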

[5] = tested on: RNA11-MBNL1 complex; assay: MBNL1-RNA11; assay type: biochemical
[6] = biological target: herring sperm DNA; assay: Fluorescence binding assay, herring sperm DNA
How it was run: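 Herring sperm DNA was annealed at 90 °C for 3 min in 8 mM sodium phosphate pH 7.0, 185 mM NaCl, 1 mM EDTA and slowly cooled. It was titrated into 1 μM test compound, and fluorescence (ex 360/40, em 460/40) was read after 5 min. Fraction bound/[DNA] versus fraction bound was fitted to a straight line for Kd.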

[7] = biological target: RNA5; assay: Fluorescence binding assay, RNA5
How it was run: (§1)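 RNA hairpins were annealed in 8 mM sodium phosphate pH 7.0, 185 mM NaCl, 1 mM EDTA at 60 °C for 1 min and slowly cooled. They were titrated into 1 μM test compound in the same buffer and read after 5 min as fluorescence (ex 360/40, em 460/40). Plots were fraction bound/[RNA] versus fraction bound, fitted to a large-ligand lattice-binding equation giving the microscopic dissociation constant.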

[8] = tested on: RNA3; assay: Fluorescence binding assay, RNA3
How it was run: as §1

[9] = biological target: RNA4; assay: Fluorescence binding assay, RNA4
How it was run: as §1

[10] = biological target: r(CUG)109-MBNL1 complex; assay: r; assay type: biochemical
[11] = biological target: RNA6; assay: Fluorescence binding assay, RNA6
How it was run: as §1

[12] = tested on: RNA12-MBNL1 complex; assay: MBNL1-RNA12; assay type: biochemical
[13] = biological target: RNA9; assay: Fluorescence binding assay, RNA9
How it was run: as §1

[14] = biological target: RNA8; assay: Fluorescence binding assay, RNA8
How it was run: as §1

[15] = biological target: RNA7; assay: Fluorescence binding assay, RNA7
How it was run: as §1

[16] = biological target: RNA10; assay: Fluorescence binding assay, RNA10
[17] = biological target: RNA2; assay: Fluorescence binding assay, RNA2; conditions: RNA2, single 5′CUG/3′GUC (DM1) motif
How it was run: as §1

[18] = biological target: RNA1; assay: Fluorescence binding assay, RNA1
How it was run: as §1

[19] = tested on: RNAs containing a 1×1 nucleotide CC internal loop; conditions: cited from earlier work
[20] = biological target: r(CUG)109; conditions: MBNL1 binding to r(CUG)109; cited from earlier work
[21] = tested on: RNA14; assay: Binding of MBNL1 to RNA14
[22] = biological target: RNA15; conditions: MBNL1 binding to RNA15, gel retardation; cited from earlier work
[23] = biological target: RNA14; conditions: MBNL1 binding to RNA14, gel retardation; cited from earlier work
[24] = biological target: RNA13; conditions: MBNL1 binding to RNA13, gel retardation; cited from earlier work
[25] = tested on: RNA16; assay: Binding of MBNL1 to RNA16; conditions: MBNL1, RNA16 versus RNA11
[26] = tested on: RNA12; assay: Binding of MBNL1 to RNA12; conditions: MBNL1, RNA12 versus RNA11
[27] = biological target: RNA16; conditions: MBNL1 binding to RNA16, gel retardation; cited from earlier work
[28] = tested on: RNA17; assay: Binding of MBNL1 to RNA17
[29] = biological target: RNA12; conditions: MBNL1 binding to RNA12, gel retardation; cited from earlier work
[30] = tested on: RNA13; assay: Binding of MBNL1 to RNA13; conditions: MBNL1, RNA13 versus RNA11
[31] = biological target: RNA11; conditions: MBNL1 binding to RNA11, gel retardation; cited from earlier work

For `CN1CCN(c2ccc3[nH]c(-c4ccc5[nH]c(-c6ccc(O)cc6)nc5c4)nc3c2)CC1` [Compound 1, Hoechst 33258], the “affinity for 5′CUG/3′GUC” value [1] is listed as “nanomolar affinity”, the “tolerability and toxicity in mice” value [2] is listed as “well tolerated by and non-toxic to mice” and the Kd [3] is listed as 280 nM.

In the case of `CN1CCN(c2ccc3nc(-c4ccc5nc(-c6cccc(OCCCC(=O)NCCCN=[N+]=[N-])c6)[nH]c5c4)[nH]c3c2)CC1` [Compound 2, meta-(N-(3-azidopropyl)-4-oxybutanamide)-Hoechst], the “specificity for r(CUG)109 versus herring sperm DNA” value [4] is reported as 0.7 fold, the “Selectivity for r(CUG)109 over herring sperm DNA” value ([4]; Kd herring sperm DNA divided by Kd r(CUG)109) is reported as 0.73 and the Kd ([4]; r(CUG)109 hairpin, 54 DM1 motifs) is reported as 150 ± 25 nM. The IC50 ([5]; RNA 11, Condition A: 7.5 pmoles of MBNL1 per well) was 30200 ± 6800 nM, the IC50 ([5]; RNA 11, Condition B: 2.0 pmoles of MBNL1 per well) was 38100 ± 6900 nM and the Kd [6] was 110 ± 19 nM. The Kd ([7]; RNA5, 1×1 UU loop with GU closing pairs) was 810 ± 150 nM, the “Specificity to RNA2” value ([7]; RNA5 versus RNA2) was 6.2 and the “weaker binding than to RNA2” value ([7]; loop GC pairs (RNA2) changed to GU (RNA5)) was about 6 fold. For the same molecule, the “binds RNA2 more tightly than RNA3” value ([8]; 5′CUG/3′GUC (RNA2) versus 5′CUC/3′GUG (RNA3)) was over 8 fold, the Kd ([8]; RNA3, 5′CUC/3′GUG) was 1050 ± 212 nM and the “Specificity to RNA2” value ([8]; RNA3 versus RNA2) was 8.0. The Kd ([9]; RNA4, 1×1 UU loop with AU closing pairs) was 370 ± 107 nM, the “Specificity to RNA2” value ([9]; RNA4 versus RNA2) was 2.8 and the “weaker binding than to RNA2” value ([9]; loop GC pairs (RNA2) changed to AU (RNA4)) was “Approximately 3 fold”. For the same molecule, the IC50 ([10]; 0.65 pmoles r(CUG)109 immobilized, 3.7 μM bulk yeast tRNA, 32 pmoles MBNL1) was 110000 ± 20000 nM, the “inhibition of the MBNL1-r(CUG)109 interaction” value ([10]; in the presence of bulk yeast tRNA) was at least 95% and the Kd [3] was 250 ± 63 nM. For the same molecule, the “Specificity to RNA2” value ([3]; DNA1 versus RNA2) was 1.9, the “specific for RNA2 over DNA1” value ([3]; RNA2 over DNA1) was about 2 fold and the Kd ([11]; RNA6, 1×1 CC loop) was 290 ± 50 nM. For the same molecule, the “Specificity to RNA2” value ([11]; RNA6 versus RNA2) was 2.2, the IC50 ([12]; RNA 12, Condition A: 7.5 pmoles of MBNL1 per well) was 48400 ± 9900 nM and the IC50 ([12]; RNA 12, Condition B: 2.0 pmoles of MBNL1 per well) was 21100 ± 500 nM. The Kd ([13]; RNA9, 1×1 AA loop (SCA3 motif)) was 450 ± 100 nM, the “Specificity to RNA2” value ([13]; RNA9 versus RNA2) was 3.5 and the Kd ([14]; RNA8) was 520 ± 18 nM. The “Specificity to RNA2” value ([14]; RNA8 versus RNA2) was 4.0, the Kd ([15]; RNA7, 1×1 CC loop) was about 1000 nM and the “Specificity to RNA2” value ([15]; RNA7 versus RNA2) was “∼7.7”. For the same molecule, the Kd ([16]; RNA10, 1×1 AA loop) was 820 ± 160 nM, the “Specificity to RNA2” value ([16]; RNA10 versus RNA2) was 6.3 and the Kd [17] was 130 ± 25 nM. The Kd ([18]; RNA1, fully paired hairpin cassette) was 1700 ± 70 nM, the “Specificity to RNA2” value ([18]; RNA1 versus RNA2) was 13.1 and the “binds RNA2 more tightly than RNA1” value ([18]; RNA2 over RNA1) was 13 fold.

For `N=C(N)c1ccc(-c2cc3ccc(C(=N)N)cc3[nH]2)cc1` [DAPI, 2-(4-amidinophenyl)-1H-indole-6-carboxamidine], the “affinity for RNAs containing a 1×1 nucleotide CC internal loop” value [19] is listed as “nanomolar affinities”.

In the case of `Cn1cc(NC(=O)c2cc(NC(=O)c3cc(NC=O)cn3C)cn2C)cc1C(=O)NCCC(=N)N` [distamycin], the “affinity for RNAs containing a 1×1 nucleotide CC internal loop” value [19] is listed as “nanomolar affinities”.

B1: MBNL1: Muscleblind-like 1 protein, alternative splicing regulator that binds expanded rCUG repeats (protein, UniProt Q9NR56 1-388, looked up)
Muscleblind-like protein 1: MAVSVTPIRDTKWLTLEVCREFQRGTCSRPDTECKFAHPSKSCQVENGRVIACFDSLKGRCSRENCKYLHPPPHLKTQLEINGRNNLIQQKNMAMLAQQMQLANAMMPGAPLQPVPMFSVAPSLATNASAAAFNPYLGPVSPSLVPAEILPTAPMLVTGNPGVPVPAAAAAAAQKLMRTDRLEVCREYQRGNCNRGENDCRFAHPADSTMIDTNDNTVTVCMDYIKGRCSREKCKYFHPPAHLQAKIKAAQYQVNQAAAAQAAATAAAMTQSAVKSLKRPLEATFDLGIPQAVLPPLPKRPALEKTNGATAVFNTGIFQYQQALANMQLQQHTAFLPPVPMVHGATPATVSAATTSATSVPFAATATANQIPIISAEHLTSHKYVTQM
In the case of B1, the Kd [20] is given as 300 ± 93 nM, the “higher affinity than the DM1-MBNL1 complex” value ([21]; MBNL1, DM2 RNA14) is given as 2 fold and the “Specificity to DM1 RNA11” value ([21]; MBNL1, RNA14 versus RNA11) is given as 0.5. The Kd [22] was over 2500 nM, the Kd [23] was 120 ± 40 nM and the Kd [24] was 200 ± 30 nM. For the same molecule, the “Specificity to DM1 RNA11” value [25] was 3.7, the “Specificity to DM1 RNA11” value [26] was 2.5 and the “weaker than the DM1-MBNL1 complex” value [26] was 2.5 fold. For the same molecule, the Kd [27] was 920 ± 150 nM, the “Specificity to DM1 RNA11” value ([28]; MBNL1, RNA17 versus RNA11) was over 4 and the Kd ([28]; MBNL1 binding to fully paired RNA17) was over 1000 nM. For the same molecule, the Kd [29] was 630 ± 70 nM, the “Specificity to DM1 RNA11” value [30] was 0.8 and the Kd [31] was 250 ± 10 nM.
